Results published in ChEMBL document CHEMBL4184136, “α-Glucosidase Inhibitory and Cytotoxic Taxane Diterpenoids from the Stem Bark of Taxus wallichiana” (J Nat Prod, 2017).

How the values were obtained:
[1] = Inhibition of Saccharomyces cerevisiae alpha-glucosidase using p-nitrophenyl-alpha-D-glucopyranoside substrate incubated for 30 mins
In short: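 Sample solution received 3 mM p-nitrophenyl-α-D-glucopyranoside and 0.2 U/mL α-glucosidase (stock levels) in 0.01 M phosphate buffer pH 7.0, incubated at 37 °C for 30 min. Stopped with 0.1 M Na2CO3; p-nitrophenol release read at 401 nm. IC50 is the concentration giving 50% inhibition of enzyme activity; acarbose as positive control.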

HeLa = assay: Cytotoxicity against human HeLa cells assessed as reduction in cell viability incubated for 72 hrs by WST-8 dye based assay; assay type: functional
In short: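 HeLa cells kept in DMEM with 10% FBS, 0.1% NaHCO3 and 1% antibiotic-antimycotic. Cells seeded at 2 × 10^3/well and grown 24 h at 37 °C in humidified 5% CO2. Washed with PBS, then exposed to serially diluted samples in DMEM for 72 h. Washed twice, given DMEM with 10% WST-8 for 3 h, A450 read; viability from mean of three wells; IC50.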

Saccharomyces cerevisiae = assay: Potency index, ratio of IC50 for Acarbose to IC50 for test compound for inhibition of Saccharomyces cerevisiae alpha-glucosidase using p-nitrophenyl-alpha-D-glucopyranoside substrate incubated for 30 mins

Structure (SMILES)	IC50 [1]	Ratio IC50 (Saccharomyces cerevisiae)	IC50 (HeLa)
CC(=O)O[C@H]1C(=O)[C@@]2(C)[C@H]([C@H](OC(=O)c3ccccc3)[C@]3(O)C[C@H](OC(=O)[C@H](O)[C@@H](NC(=O)c4ccccc4)c4ccccc4)C(C)=C1C3(C)C)[C@]1(OC(C)=O)CO[C@@H]1C[C@@H]2O [PACLITAXEL]	> 250 µM	–	–
C/C=C(\C)C(=O)N[C@@H](c1ccccc1)[C@@H](O)C(=O)O[C@H]1C[C@@]2(O)[C@@H](OC(=O)c3ccccc3)[C@@H]3[C@]4(OC(C)=O)CO[C@@H]4C[C@H](O[C@@H]4OC[C@@H](O)[C@H](O)[C@H]4O)[C@@]3(C)C(=O)C(=O)C(=C1C)C2(C)C	142 µM	–	–
CC(=O)O[C@@]12CO[C@@H]1C[C@H](O)[C@@]1(C)C(=O)[C@H](O)C3=C(C)[C@@H](OC(=O)[C@H](O)[C@@H](NC(=O)c4ccccc4)c4ccccc4)C[C@@](O)([C@@H](OC(=O)c4ccccc4)[C@H]21)C3(C)C	> 250 µM	–	0.00075 µM
C=C1[C@@H](O)C[C@H](OC(C)=O)[C@@]2(C)[C@@H](OC(C)=O)[C@H](OC(C)=O)C3=C(C)C(=O)C[C@@H]([C@@H](OC(C)=O)[C@H]12)C3(C)C	> 250 µM	–	> 10 µM
CC(C)CC[C@@H](O)[C@](C)(O)[C@H]1CC[C@@]2(O)C3=CC(=O)[C@@H]4C[C@@H](O)[C@@H](O)C[C@]4(C)[C@H]3CC[C@]12C [PONASTERONE A]	115 µM	–	> 10 µM
COc1cc([C@H]2c3cc(O)c(OC)cc3C[C@H]3C(=O)OC[C@H]23)ccc1O [ALPHA-CONIDENDRIN]	194 µM	–	> 10 µM
CCCCCC(=O)N[C@@H](c1ccccc1)[C@@H](O)C(=O)O[C@H]1C[C@@]2(O)[C@@H](OC(=O)c3ccccc3)[C@@H]3[C@]4(OC(C)=O)CO[C@@H]4C[C@H](O[C@@H]4OC[C@@H](O)[C@H](O)[C@H]4O)[C@@]3(C)C(=O)[C@H](O)C(=C1C)C2(C)C	86.9 µM	–	0.05 µM
C=C1[C@@H]2[C@H](OC(C)=O)[C@@H]3CC(=O)[C@@]4(C)OC[C@@]3(C)[C@@]4(O)[C@@H](OC(C)=O)[C@H](OC(C)=O)[C@]2(COC(=O)c2ccccc2)[C@@H](OC(C)=O)C[C@@H]1O	> 250 µM	–	> 10 µM
CC(=O)O[C@@]12CO[C@@H]1C[C@H](O)[C@@]1(C)C(=O)[C@H](O)C3=C(C)C(=O)C[C@@](O)([C@@H](OC(=O)c4ccccc4)[C@H]21)C3(C)C	> 250 µM	–	> 10 µM
C=C1[C@@H](O)CC[C@@]2(C)C[C@H](OC)C3=C(C)C[C@H](OC(=O)C(C)C(C)O)[C@@H]([C@@H](OC(C)=O)[C@H]12)C3(C)C (some centres undefined)	113 µM	–	–
C[C@H]1O[C@H](O[C@H]2[C@H](O)[C@@H](O)[C@@H](O[C@H]3[C@H](O)[C@@H](O)C(O)O[C@@H]3CO)O[C@@H]2CO)[C@H](O)[C@@H](O)[C@@H]1N[C@H]1C=C(CO)[C@@H](O)[C@H](O)[C@H]1O (some centres undefined) [ACARBOSE]	215 µM	–	–
CCCCCCCCC/C=C\CC/C=C/[C@@H](O)[C@H](CO[C@@H]1O[C@H](CO)[C@@H](O)[C@H](O)[C@H]1O)NC(=O)[C@H](O)CCCCCCCCCCCCC	> 250 µM	–	> 10 µM
CC=C(C)C(=O)N[C@@H](c1ccccc1)[C@@H](O)C(=O)O[C@H]1C[C@@]2(O)[C@@H](OC(=O)c3ccccc3)[C@@H]3[C@]4(OC(C)=O)CO[C@@H]4C[C@H](O[C@@H]4OC[C@@H](O)[C@H](O)[C@H]4O)[C@@]3(C)C(=O)[C@H](OC(C)=O)C(=C1C)C2(C)C	> 250 µM	–	0.14 µM
COc1cc(C[C@@H]2COC(=O)[C@H]2Cc2ccc(O)c(OC)c2)ccc1O	175 µM	–	> 10 µM
CC(=O)O[C@@]12CO[C@@H]1C[C@@H](O)[C@@]1(C)C(=O)[C@H](O)C3=C(C)[C@@H](OC(=O)[C@H](O)[C@@H](NC(=O)c4ccccc4)c4ccccc4)C[C@@](O)([C@@H](OC(=O)c4ccccc4)[C@H]21)C3(C)C	48.8 µM	–	8.5e-05 µM
C=C1[C@@H](OC(C)=O)CC[C@@]2(C)C[C@H](OC(C)=O)C3=C(C)C[C@H](OC(=O)C(C)C(C)O)[C@@H]([C@@H](OC(C)=O)[C@H]12)C3(C)C (some centres undefined)	194 µM	–	> 10 µM
C=C1[C@@H](O)C[C@H](OC(C)=O)[C@@]2(C)[C@@H](OC(C)=O)[C@H](OC(C)=O)C3=C(C)C(=O)C[C@@H]([C@@H](O)[C@H]12)C3(C)C	> 250 µM	–	> 10 µM

The remaining molecules from weak to strong by IC50 [1], led by results:

IC50 [1]	Ratio IC50 (Saccharomyces cerevisiae)	Structure (SMILES)	IC50 (HeLa)
111 µM	–	C=C1[C@@H](OC(=O)/C=C/c2ccccc2)C[C@H](OC(C)=O)[C@@]2(C)[C@@H](OC(C)=O)[C@H](OC(C)=O)C3=C(C)C(=O)C[C@@H]([C@@H](OC(C)=O)[C@H]12)C3(C)C	–
97.5 µM	–	CO[C@H]1O[C@H]2[C@@H]3[C@@H]1[C@@H](O)C[C@H](O)[C@@]3(C)[C@@H](O)[C@H](OC(C)=O)C1=C(C)[C@@H](OC(C)=O)C[C@]2(O)C1(C)C	> 10 µM
94.1 µM	–	CCCCCC(=O)N[C@@H](c1ccccc1)[C@@H](O)C(=O)O[C@H]1C[C@@]2(O)[C@@H](OC(=O)c3ccccc3)[C@@H]3[C@]4(OC(C)=O)CO[C@@H]4C[C@H](O[C@@H]4OC[C@@H](O)[C@H](O)[C@H]4O)[C@@]3(C)C(=O)[C@H](OC(C)=O)C(=C1C)C2(C)C	0.0015 µM
88.5 µM	–	C=C1[C@H]2C[C@]34CC=C(C)C3[C@@H](OC4(C)C)[C@H](OC(C)=O)[C@]2(C)[C@@H](OC(C)=O)C[C@@H]1O (some centres undefined)	> 10 µM
87.2 µM	–	CC1(C)CC[C@]2(C(=O)O)CC[C@]3(C)C(=CC[C@@H]4[C@@]5(C)CC[C@H](O)C(C)(C)[C@@H]5CC[C@]43C)[C@@H]2C1 [OLEANOLIC_ACID]	–
83.6 µM	–	CC(=O)O[C@@]12CO[C@@H]1C[C@H](O[C@@H]1OC[C@@H](O)[C@H](O)[C@H]1O)[C@@]1(C)C(=O)C(=O)C3=C(C)CC[C@@]3(C(C)(C)OC(=O)c3ccccc3)[C@@H](O)[C@H]21	4.9 µM
46.5 µM	–	COc1cc(C[C@H]2COC(=O)[C@@H]2Cc2ccc(O)c(OC)c2)ccc1O [MATAIRESINOL]	–
42.7 µM	–	CC(=O)O[C@H]1C(=O)[C@]2(C)[C@H](O)C[C@H]3OC[C@@]3(OC(C)=O)[C@H]2[C@H](OC(=O)c2ccccc2)[C@]2(O)C[C@H](OC(=O)[C@H](O)[C@@H](NC(=O)c3ccccc3)c3ccccc3)C(C)=C1C2(C)C	–
38 µM	–	C=C1[C@@H](OC(=O)/C=C/c2ccccc2)C[C@H](OC(C)=O)[C@]2(C)[C@@H]1C[C@@H]1C[C@H](OC(C)=O)C(C)=C([C@@H](OC(C)=O)[C@@H]2OC(C)=O)C1(C)C	5.7 µM
31.8 µM	–	C=C1[C@@H](OC(C)=O)CC[C@@]2(C)C[C@H](OC)C3=C(C)C[C@H](OC(C)=O)[C@@H]([C@@H](OC(C)=O)[C@H]12)C3(C)C	–
15 µM	–	C=C1[C@@H](OC(=O)/C=C/c2ccccc2)C[C@H](OC(C)=O)[C@]2(C)[C@@H]1C[C@@H]1C[C@H](O)C(C)=C([C@@H](OC(C)=O)[C@@H]2OC(C)=O)C1(C)C [TAXEZOPIDINE H]	> 10 µM
3.6 µM	60	C=C1[C@@H](OC(C)=O)CC[C@@]2(C)C[C@H](OC)C3=C(C)C[C@H](OC(=O)C(C)C(C)O)[C@@H]([C@@H](OC(C)=O)[C@H]12)C3(C)C (some centres undefined)	–
